Test results: ChEMBL document CHEMBL4811308, “Design, synthesis and broad spectrum antibreast cancer activity of diarylindoles via induction of apoptosis in aggressive breast cancer cells” (Bioorg Med Chem, 2021)

Experiments:
Format in all cases: organism-based
[1] = Acute toxicity in Swiss albino mouse assessed as RBC level at 5 mg/kg, po administered once and observed for 7 days (reference value: 9.21 +/- 0.32 /mm3); details: in vivo, 168 h, time 7 day
[2] = Acute toxicity in Swiss albino mouse assessed as SGPT level at 5 mg/kg, po administered once and observed for 7 days (reference value: 12.65 +/- 2.98 U/L); details: in vivo, 168 h, time 7 day
[3] = Acute toxicity in Swiss albino mouse assessed as body weight at 50 mg/kg, po administered once and observed for 7 days (reference value: 22.75 +/- 0.93 gm); details: in vivo, 168 h, time 7 day
[4] = Acute toxicity in Swiss albino mouse assessed as WBC level at 300 mg/kg, po administered once and observed for 7 days (reference value: 8.55 +/- 2.71 /mm3); details: in vivo, 168 h, time 7 day
[5] = Acute toxicity in Swiss albino mouse assessed as effect on posture at 5 to 300 mg/kg, po administered once and observed for 7 days; details: in vivo, 168 h, dose 5-300 mg/kg, time 7 day
Summary of the method: (§1)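 Acute oral toxicity per OECD guideline 423; mice 20–25 g, 3 male + 3 female per group, acclimatized 7 days at 22 ± 5 °C, 12 h light/dark. Compound dissolved in minimal DMSO, diluted in 0.7% CMC, single oral dose of 5, 50 or 300 mg/kg; controls given vehicle only. Clinical signs checked hourly on dosing day, then daily. Samples and body weights taken on day 7.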

[6] = Acute toxicity in Swiss albino mouse assessed as absolute liver weight at 5 to 300 mg/kg, po administered once and observed for 7 days; details: in vivo, 168 h, dose 5-300 mg/kg, time 7 day; summary of the method: as §1
[7] = Acute toxicity in Swiss albino mouse assessed as SGOT level at 50 mg/kg, po administered once and observed for 7 days (reference value: 22.94 +/- 4.04 U/L); details: in vivo, 168 h, time 7 day
[8] = Acute toxicity in Swiss albino mouse assessed as WBC level at 5 mg/kg, po administered once and observed for 7 days (reference value: 8.55 +/- 2.71 /mm3); details: in vivo, 168 h, time 7 day
[9] = Acute toxicity in Swiss albino mouse assessed as mortality at 5 to 300 mg/kg, po administered once and observed for 7 days; details: in vivo, 168 h, dose 5-300 mg/kg, time 7 day; summary of the method: as §1
[10] = Acute toxicity in Swiss albino mouse assessed as protein level at 300 mg/kg, po administered once and observed for 7 days (reference value: 2.01 +/- 0.11 mg/ml); details: in vivo, 168 h, time 7 day
[11] = Acute toxicity in Swiss albino mouse assessed as protein level at 50 mg/kg, po administered once and observed for 7 days (reference value: 2.01 +/- 0.11 mg/ml); details: in vivo, 168 h, time 7 day
[12] = Acute toxicity in Swiss albino mouse assessed as triglyceride level at 5 mg/kg, po administered once and observed for 7 days (reference value: 81.12 +/- 7.75 mg/dl); details: in vivo, 168 h, time 7 day
[13] = Acute toxicity in Swiss albino mouse assessed as ALP level at 5 mg/kg, po administered once and observed for 7 days (reference value: 123.22 +/- 16.04 U/L); details: in vivo, 168 h, time 7 day
[14] = Acute toxicity in Swiss albino mouse assessed as triglyceride level at 300 mg/kg, po administered once and observed for 7 days (reference value: 81.12 +/- 7.75 mg/dl); details: in vivo, 168 h, time 7 day
[15] = Acute toxicity in Swiss albino mouse assessed as bilirubin level at 300 mg/kg, po administered once and observed for 7 days (reference value: 0.44 +/- 0.06 mg/dl); details: in vivo, 168 h, time 7 day
[16] = Acute toxicity in Swiss albino mouse assessed as creatinine level at 5 mg/kg, po administered once and observed for 7 days (reference value: 0.11 +/- 0.03 mg/dL); details: in vivo, 168 h, time 7 day
[17] = Acute toxicity in Swiss albino mouse assessed as hemoglobin level at 300 mg/kg, po administered once and observed for 7 days (reference value: 17.35 +/- 0.3 gm/dl); details: in vivo, 168 h, time 7 day
[18] = Acute toxicity in Swiss albino mouse assessed as triglyceride level at 50 mg/kg, po administered once and observed for 7 days (reference value: 81.12 +/- 7.75 mg/dl); details: in vivo, 168 h, time 7 day
[19] = Acute toxicity in Swiss albino mouse assessed as relative spleen weight at 5 to 300 mg/kg, po administered once and observed for 7 days; details: in vivo, 168 h, dose 5-300 mg/kg, time 7 day; summary of the method: as §1
[20] = Acute toxicity in Swiss albino mouse assessed as WBC level at 50 mg/kg, po administered once and observed for 7 days (reference value: 8.55 +/- 2.71 /mm3); details: in vivo, 168 h, time 7 day
[21] = Acute toxicity in Swiss albino mouse assessed as hemoglobin level at 50 mg/kg, po administered once and observed for 7 days (reference value: 17.35 +/- 0.3 gm/dl); details: in vivo, 168 h, time 7 day
[22] = Acute toxicity in Swiss albino mouse assessed as absolute brain weight at 5 to 300 mg/kg, po administered once and observed for 7 days; details: in vivo, 168 h, dose 5-300 mg/kg, time 7 day; summary of the method: as §1
[23] = Acute toxicity in Swiss albino mouse assessed as SGPT level at 50 mg/kg, po administered once and observed for 7 days (reference value: 12.65 +/- 2.98 U/L); details: in vivo, 168 h, time 7 day
[24] = Acute toxicity in Swiss albino mouse assessed as absolute spleen weight at 5 to 300 mg/kg, po administered once and observed for 7 days; details: in vivo, 168 h, dose 5-300 mg/kg, time 7 day; summary of the method: as §1
[25] = Acute toxicity in Swiss albino mouse assessed as creatinine level at 50 mg/kg, po administered once and observed for 7 days (reference value: 0.11 +/- 0.03 mg/dL); details: in vivo, 168 h, time 7 day
[26] = Acute toxicity in Swiss albino mouse assessed as albumin at 300 mg/kg, po administered once and observed for 7 days (reference value: 1.62 +/- 0.09 g/dl); details: in vivo, 168 h, time 7 day
[27] = Acute toxicity in Swiss albino mouse assessed as relative lungs weight at 5 to 300 mg/kg, po administered once and observed for 7 days; details: in vivo, 168 h, dose 5-300 mg/kg, time 7 day; summary of the method: as §1
[28] = Acute toxicity in Swiss albino mouse assessed as cholesterol level at 50 mg/kg, po administered once and observed for 7 days (reference value: 122.05 +/- 8.12 mg/dl); details: in vivo, 168 h, time 7 day
[29] = Acute toxicity in Swiss albino mouse assessed as body weight at 5 mg/kg, po administered once and observed for 7 days (reference value: 22.75 +/- 0.93 gm); details: in vivo, 168 h, time 7 day
[30] = Acute toxicity in Swiss albino mouse assessed as SGOT level at 300 mg/kg, po administered once and observed for 7 days (reference value: 22.94 +/- 4.04 U/L); details: in vivo, 168 h, time 7 day
[31] = Acute toxicity in Swiss albino mouse assessed as albumin at 5 mg/kg, po administered once and observed for 7 days (reference value: 1.62 +/- 0.09 g/dl); details: in vivo, 168 h, time 7 day
[32] = Acute toxicity in Swiss albino mouse assessed as protein level at 5 mg/kg, po administered once and observed for 7 days (reference value: 2.01 +/- 0.11 mg/ml); details: in vivo, 168 h, time 7 day
[33] = Acute toxicity in Swiss albino mouse assessed as body weight at 300 mg/kg, po administered once and observed for 7 days (reference value: 22.75 +/- 0.93 gm); details: in vivo, 168 h, time 7 day
[34] = Acute toxicity in Swiss albino mouse assessed as RBC level at 50 mg/kg, po administered once and observed for 7 days (reference value: 9.21 +/- 0.32 /mm3); details: in vivo, 168 h, time 7 day
[35] = Acute toxicity in Swiss albino mouse assessed as albumin at 50 mg/kg, po administered once and observed for 7 days (reference value: 1.62 +/- 0.09 g/dl); details: in vivo, 168 h, time 7 day

| SMILES | Activity [1] | Activity [2] | Activity [3] | Activity [4] | Activity [5] | Activity [6] | Activity [7] | Activity [8] | Activity [9] | Activity [10] | Activity [11] | Activity [12] | Activity [13] | Activity [14] | Activity [15] | Activity [16] | Activity [17] | Activity [18] | Activity [19] | Activity [20] | other results |
| --- | --- | --- | --- | --- | --- | --- | --- | --- | --- | --- | --- | --- | --- | --- | --- | --- | --- | --- | --- | --- | --- |
| COc1ccc2c(c1)c(Cc1ccc(OCCN(C)C)cc1)c(-c1cc(OC)c(OC)c(OC)c1)n2Cc1ccc(OCCN(C)C)cc1 | 9.67 million/mm3 | 14.47 U/L | 21.31 g | 5.53 thousands/mm3 | Non-Toxic | Non-Toxic | 21.92 U/L | 6.73 thousands/mm3 | Non-Toxic | 1.93 mg/mL | 1.48 mg/mL | 63.83 mg/dL | 97.53 U/L | 91.2 mg/dL | 0.36 mg/dL | 0.12 mg/dL | 15.96 g/dL | 91.7 mg/dL | Non-Toxic | 4.86 thousands/mm3 | Activity [21]: 17.01 g/dL; Activity [22]: Non-Toxic; Activity [23]: 15.07 U/L; Activity [24]: Non-Toxic; Activity [25]: 0.14 mg/dL; Activity [26]: 1.94 g/dL; Activity [27]: Non-Toxic; Activity [28]: 121.96 mg/dL; Activity [29]: 21.71 g; Activity [30]: 27.73 U/L; Activity [31]: 1.52 g/dL; Activity [32]: 1.61 mg/mL; Activity [33]: 21.88 g; Activity [34]: 8.72 million/mm3; Activity [35]: 1.43 g/dL |
| COc1ccc2c(c1)c(Cc1ccc(OC(C)CN(C)C)cc1)c(-c1cc(OC)c(OC)c(OC)c1)n2Cc1ccc(OC(C)CN(C)C)cc1 (stereo not given) | 9.12 million/mm3 | 11.82 U/L | 23.48 g | 5.6 thousands/mm3 | Non-Toxic | Non-Toxic | 33.28 U/L | 6.23 thousands/mm3 | Non-Toxic | 1.66 mg/mL | 1.28 mg/mL | 105.82 mg/dL | 87.76 U/L | 86.58 mg/dL | 0.36 mg/dL | 0.12 mg/dL | 15.54 g/dL | 83.99 mg/dL | Non-Toxic | 7.5 thousands/mm3 | Activity [21]: 15.21 g/dL; Activity [22]: Non-Toxic; Activity [23]: 18.69 U/L; Activity [24]: Non-Toxic; Activity [25]: 0.12 mg/dL; Activity [26]: 1.53 g/dL; Activity [27]: Non-Toxic; Activity [28]: 108.65 mg/dL; Activity [29]: 21.6 g; Activity [30]: 33.25 U/L; Activity [31]: 1.48 g/dL; Activity [32]: 1.57 mg/mL; Activity [33]: 22.75 g; Activity [34]: 8.67 million/mm3; Activity [35]: 1.29 g/dL |
